HKDC1 act – HKDC1 (human) hexokinase activation; Q2TB90; recombinant HKDC1, G6PDH/diaphorase resazurin fluorescence; active compounds read low; activity change, negative = activation, % at 20 µM; 0.056% of 340,000 active;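 active = activation of 40% or more at 20 µM, a change of -40% or lower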
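Material: in-house human HKDC1 enzyme, G6PDH and diaphorase coupling enzymes | Quantity: HKDC1 at 5 µg/mL final | Medium: Tris buffer at pH 8.0 containing MgCl2 | Compound dosing: 20 µM single dose | Schedule: 90 min reaction at room temperature, dark | Measured by: Resorufin fluorescence, 525/613 nm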
Hits are given with their value; n = inactive. Only a sample is shown.

SMILES	HKDC1 act
Oc1ccc2ccccc2c1C=Nc1ccccc1Br	n
Cc1cc(C)n2cc(CSc3nnc(-c4ccccc4)c(-c4ccccc4)n3)nc2n1	n
CC(=O)Nc1ccc(S(=O)(=O)NCCC(=O)OC(C)C(=O)c2ccc(C)cc2)cc1 (stereo not drawn)	n
COc1ccc(NC(=O)Cc2c[nH]c3ccccc23)cc1S(=O)(=O)N1CCCCC1	n
Cc1ccc(S(=O)(=O)N2CCN(C(=O)CN3C(=O)NC4(CCCCC4)C3=O)CC2)c(C)c1	n
CC(C)(C)c1c(Cl)c(O)c(-c2ccccc2)c(=O)n1-c1ccccc1	n
Clc1ccc(N=c2ssnc2Cl)nc1	-194
Cc1ccc2c(c1C)NC(C(=O)O)C1CC=CC21 (stereo not drawn)	n
O=C1/C(=C\c2ccc(-c3ccccc3[N+](=O)[O-])o2)C(c2ccccc2)=NN1c1ccccc1	n
CCN=C1NN=C(c2ccc(C)cc2)CS1	-64
COc1ccccc1N(C)S(=O)(=O)c1ccc(Cl)c(C(=O)NCC2(N(C)C)CCCCC2)c1	n
